Test results taken from ChEMBL document CHEMBL1122125, “Synthesis and in vivo antitumor activity of potential 5-fluorouracil prodrugs” (1982).

What was measured:
[1] = system: Mus musculus; assay: Antitumor activity was determined for median survival of mice against P-388 leukemia in mice at a dose of 600 mg/kg; format: functional
In short: (§1)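 Male B6D2F1J mice implanted ip with 10⁶ P-388 cells on day 0; test agents given ip on days 1–4 (qd × 4) in sterile saline, or in 10% Tween 80 for the lipophilic thioether. Groups of 5 treated mice, with 10–17 untreated controls per experiment. Mice weighed on days 1 and 7 to give the 7-day weight change in g and %. Survival recorded in days as median and range.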

[2] = system: Mus musculus; assay: Percent increase in life span against P-388 leukemia in mice was determined at a dose of 300 mg/kg; format: functional; conditions: P388
In short: (§2)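 Male B6D2F1J mice, 5 per dose group, received 10⁶ P-388 cells ip on day 0. Dosing was ip qd × 4 on days 1-4 in sterile saline, or 10% Tween 80 for the butyl thioether. Median survival times of treated (T) and untreated control (C, 10-17 mice) groups were compared: %ILS = [(T/C) − 1]100. Weights taken on days 1 and 7.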

[3] = system: Mus musculus; assay: Antitumor activity was determined for average 7-day weight change against P-388 leukemia in mice at a dose of 75 mg/kg; format: functional
In short: (§3)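 Male B6D2F1J mice given 10⁶ P-388 cells ip on day 0, then treated ip once daily on days 1-4 (qd × 4), 5 mice per dose group. Compounds dosed in sterile saline, except one lipophilic thioether given in 10% Tween 80. Mice weighed on days 1 and 7; mean weight per mouse on day 1 and 7-day weight change reported in g and as percent.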

[4] = system: Mus musculus; assay: Antitumor activity was determined for median survival of mice against P-388 leukemia in mice at a dose of 300 mg/kg; format: functional; in short: as §1
[5] = system: Mus musculus; assay: Antitumor activity was determined for survival range of mice against P-388 leukemia in mice at a dose of 75 mg/kg; format: functional
In short: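 Male B6D2F1J mice, 5 per dose group, implanted ip with 10⁶ P-388 leukemia cells on day 0. Drug given ip daily on days 1-4 (qd × 4) in sterile saline, or in 10% Tween 80 for the butyl thioether. Survival range recorded in days. Untreated control groups had 10-17 animals per experiment. Mice weighed on days 1 and 7.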

[6] = system: Mus musculus; assay: Percent increase in life span against P-388 leukemia in mice was determined at a dose of 75 mg/kg; format: functional; conditions: P388; in short: as §2
[7] = system: Mus musculus; assay: Antitumor activity was determined for average weight on day 1 against P-388 leukemia in mice at a dose of 150 mg/kg; format: functional; in short: as §3
[8] = system: Mus musculus; assay: Antitumor activity was determined for average weight on day 1 against P-388 leukemia in mice at a dose of 75 mg/kg; format: functional
In short: (§4)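 Male B6D2F1J mice, groups of 5, inoculated ip with 10⁶ P-388 cells on day 0. Drug given ip on days 1-4 (qd × 4) in sterile saline, or in 10% Tween 80 for the poorly water-soluble thioether. Average weight per mouse recorded on day 1, with reweighing on day 7 for percent weight change. Untreated control groups had 10-17 animals per experiment.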

[9] = system: Mus musculus; assay: Antitumor activity was determined for 7-day average percent weight change against P-388 leukemia in mice at a dose of 75 mg/kg; format: functional; in short: as §3
[10] = system: Mus musculus; assay: Antitumor activity was determined for average 7-day weight change against P-388 leukemia in mice at a dose of 150 mg/kg; format: functional; in short: as §3
[11] = system: Mus musculus; assay: Antitumor activity was determined for survival range of mice against P-388 leukemia in mice at a dose of 600 mg/kg; format: functional; in short: as §1
[12] = system: Mus musculus; assay: Antitumor activity was determined for median survival of mice against P-388 leukemia in mice at a dose of 75 mg/kg; format: functional; in short: as §1
[13] = system: Mus musculus; assay: Percent increase in life span against P-388 leukemia in mice was determined at a dose of 150 mg/kg; format: functional; conditions: P388; in short: as §2
[14] = system: Mus musculus; assay: Antitumor activity was determined for average 7-day weight change against P-388 leukemia in mice at a dose of 300 mg/kg; format: functional; in short: as §3
[15] = system: Mus musculus; assay: Antitumor activity was determined for average weight on day 1 against P-388 leukemia in mice at a dose of 300 mg/kg; format: functional; in short: as §4
[16] = system: Mus musculus; assay: Percent increase in life span against P-388 leukemia in mice was determined at a dose of 600 mg/kg; format: functional; conditions: P388; in short: as §2
[17] = system: Mus musculus; assay: Antitumor activity was determined for 7-day average percent weight change against P-388 leukemia in mice at a dose of 150 mg/kg; format: functional; in short: as §3
[18] = system: Mus musculus; assay: Antitumor activity was determined for average weight on day 1 against P-388 leukemia in mice at a dose of 600 mg/kg; format: functional; in short: as §4
[19] = system: Mus musculus; assay: Antitumor activity was determined for median survival of mice against P-388 leukemia in mice at a dose of 150 mg/kg; format: functional; in short: as §1
[20] = system: L1210; assay: Evaluated for cytotoxicity against L1210 mouse leukemia cells; format: functional; conditions: read-out: ID50 (the source's name)
In short: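 L1210 murine leukemia cells in Eagle's minimal essential medium with 15% fetal calf serum, streptomycin (100 μg/mL), penicillin (100 units/mL) and 0.05 mM 2-mercaptoethanol. Cells counted by Coulter counter after 48 h exposure. ID50 is the 50% growth-inhibitory dose. Triplicate assays, standard deviation ±10%.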

[21] = system: Mus musculus; assay: Antitumor activity was determined for survival range of mice against P-388 leukemia in mice at a dose of 300 mg/kg; format: functional; in short: as §1
[22] = system: Mus musculus; assay: Antitumor activity was determined for survival range of mice against P-388 leukemia in mice at a dose of 150 mg/kg; format: functional; in short: as §1
[23] = system: Mus musculus; assay: Antitumor activity was determined for 7-day average percent weight change against P-388 leukemia in mice at a dose of 300 mg/kg; format: functional; in short: as §3
[24] = system: P388; assay: Percent increase in life span against P-388 leukemia in mice was determined at a dose of 30 mg/kg; format: functional; conditions: Mus musculus; in short: as §2
[25] = system: P388; assay: Antitumor activity was determined for survival range of mice against P-388 leukemia in mice at a dose of 30 mg/kg; format: functional, Mus musculus; in short: as §1
[26] = system: P388; assay: Percent increase in life span against P-388 leukemia in mice was determined at a dose of 15 mg/kg; format: functional; conditions: Mus musculus; in short: as §2
[27] = system: P388; assay: Antitumor activity was determined for 7-day average percent weight change against P-388 leukemia in mice at a dose of 30 mg/kg; format: functional, Mus musculus; in short: as §1
[28] = system: P388; assay: Antitumor activity was determined for average 7-day weight change against P-388 leukemia in mice at a dose of 15 mg/kg; format: functional, Mus musculus; in short: as §1
[29] = system: P388; assay: Antitumor activity was determined for median survival of mice against P-388 leukemia in mice at a dose of 15 mg/kg; format: functional, Mus musculus; in short: as §1
[30] = system: P388; assay: Antitumor activity was determined for average weight on day 1 against P-388 leukemia in mice at a dose of 30 mg/kg; format: functional, Mus musculus; in short: as §1
[31] = system: P388; assay: Antitumor activity was determined for average weight on day 1 against P-388 leukemia in mice at a dose of 15 mg/kg; format: functional, Mus musculus; in short: as §1
[32] = system: P388; assay: Antitumor activity was determined for average 7-day weight change against P-388 leukemia in mice at a dose of 30 mg/kg; format: functional, Mus musculus; in short: as §1
[33] = system: P388; assay: Antitumor activity was determined for survival range of mice against P-388 leukemia in mice at a dose of 15 mg/kg; format: functional, Mus musculus; in short: as §1
[34] = system: P388; assay: Antitumor activity was determined for median survival of mice against P-388 leukemia in mice at a dose of 30 mg/kg; format: functional, Mus musculus; in short: as §1
[35] = system: P388; assay: Antitumor activity was determined for 7-day average percent weight change against P-388 leukemia in mice at a dose of 15 mg/kg; format: functional, Mus musculus; in short: as §1

CCCCSC[C@H]1OC(n2cc(F)c(=O)[nH]c2=O)[C@H](O)[C@@H]1O (stereo partly specified)
Survival median [1]: 4
ILS at 300 mg/kg [2]: -9%
Average weight [3]: 2 g mouse-1
Survival median [4]: 11
Survival range [5]: 11
ILS at 75 mg/kg [6]: -9%
Average weight [7]: 27.8 g mouse-1
Average weight [8]: 26.6 g mouse-1
Weight change [9]: 8%
Average weight [10]: 1.4 g mouse-1
Survival range [11]: 3
Survival median [12]: 11
ILS at 150 mg/kg [13]: -9%
Average weight [14]: -0.4 g mouse-1
Average weight [15]: 28 g mouse-1
ILS at 600 mg/kg [16]: -67%
Weight change [17]: 5%
Average weight [18]: 26.4 g mouse-1
Survival median [19]: 11
IC50 [20]: 270 µM
Survival range [21]: 11
Survival range [22]: 10
Weight change [23]: -1%

O=c1[nH]cc(F)c(=O)[nH]1 [FLUOROURACIL]
ILS at 30 mg/kg [24]: 91%
Survival range [25]: 11
ILS at 15 mg/kg [26]: 73%
Weight change [27]: -13%
Average weight [28]: 0.4 g mouse-1
Survival median [29]: 19
Average weight [30]: 24.2 g mouse-1
Average weight [31]: 24.4 g mouse-1
Average weight [32]: -3.2 g mouse-1
Survival range [33]: 15
IC50 [20]: 1 µM
Survival median [34]: 21
Weight change [35]: 2%
